Test results as given in ChEMBL document CHEMBL1129953, “Heteroaromatic analogs of 1-[2-(diphenylmethoxy)ethyl]- and 1-[2-[bis(4-fluorophenyl)methoxy]ethyl]-4-(3-phenylpropyl)piperazines (GBR 12935 and GBR 12909) as high-affinity dopamine reuptake inhibitors” (J Med Chem, 1997).

Experiments:
[1] = biological target: T1, Monoamine transporters; serotonin & dopamine (Rattus norvegicus) (UniProt P31652+P23977); test: Ratio of binding affinity on SERT with respect to DA; format: protein assay
[2] = biological target: Sodium-dependent dopamine transporter (Rattus norvegicus) (UniProt P23977); test: Ratio of reuptake inhibition on DA with respect to binding affinity of DA; format: functional
Sodium-dependent dopamine transporter (Rattus norvegicus), sequence (P23977 whole entry): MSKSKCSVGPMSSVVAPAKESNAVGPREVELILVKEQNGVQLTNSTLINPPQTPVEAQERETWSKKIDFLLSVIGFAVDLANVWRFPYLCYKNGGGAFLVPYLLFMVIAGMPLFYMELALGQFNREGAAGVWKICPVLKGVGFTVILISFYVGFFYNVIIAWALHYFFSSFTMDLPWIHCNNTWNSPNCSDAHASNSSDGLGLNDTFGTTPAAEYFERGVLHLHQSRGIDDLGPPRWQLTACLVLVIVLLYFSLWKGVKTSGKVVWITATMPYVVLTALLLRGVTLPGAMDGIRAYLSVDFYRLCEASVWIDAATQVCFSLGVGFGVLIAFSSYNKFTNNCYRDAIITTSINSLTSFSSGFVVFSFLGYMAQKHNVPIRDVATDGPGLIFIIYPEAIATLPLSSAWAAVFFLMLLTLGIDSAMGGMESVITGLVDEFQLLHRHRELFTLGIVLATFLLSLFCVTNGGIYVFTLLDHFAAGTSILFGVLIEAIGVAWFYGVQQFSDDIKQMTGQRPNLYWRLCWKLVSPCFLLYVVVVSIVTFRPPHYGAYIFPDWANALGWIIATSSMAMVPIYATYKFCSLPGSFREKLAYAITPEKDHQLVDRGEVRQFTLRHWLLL

[3] = biological target: T2, Sodium-dependent serotonin transporter (Rattus norvegicus, UniProt P31652); test: Binding affinity at the serotonin transporter using [125I]RTI-55 in rat caudate membranes.; format: cell membranes
T2 sequence (P31652 whole entry): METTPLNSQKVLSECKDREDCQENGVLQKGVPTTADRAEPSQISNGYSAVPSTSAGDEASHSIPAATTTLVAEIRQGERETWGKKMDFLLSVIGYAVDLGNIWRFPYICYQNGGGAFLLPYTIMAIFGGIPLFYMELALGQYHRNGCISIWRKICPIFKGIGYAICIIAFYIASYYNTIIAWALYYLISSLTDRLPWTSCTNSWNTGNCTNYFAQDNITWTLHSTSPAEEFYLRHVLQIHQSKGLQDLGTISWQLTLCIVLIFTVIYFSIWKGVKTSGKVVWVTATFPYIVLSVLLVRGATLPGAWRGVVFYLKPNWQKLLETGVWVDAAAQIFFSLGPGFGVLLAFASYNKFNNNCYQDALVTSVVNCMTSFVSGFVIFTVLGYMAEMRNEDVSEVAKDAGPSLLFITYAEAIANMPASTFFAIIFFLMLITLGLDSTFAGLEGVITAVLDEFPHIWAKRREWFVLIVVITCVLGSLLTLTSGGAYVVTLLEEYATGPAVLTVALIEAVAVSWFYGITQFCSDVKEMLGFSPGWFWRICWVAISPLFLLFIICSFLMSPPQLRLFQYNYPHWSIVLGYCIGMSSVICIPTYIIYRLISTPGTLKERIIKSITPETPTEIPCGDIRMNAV
Summary of the method: (§1)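 Triplicate incubation 18–24 h at 4 °C, then filtration over PEI-presoaked GF/B filters. Eight-point inhibition curves (90–10% of control) give the IC50.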

[4] = biological target: T3, Sodium-dependent dopamine transporter (Rattus norvegicus, UniProt P23977); test: Reuptake inhibition at the dopamine transporter labeled with radioligand [3H]dopamine on synaptosomes obtained from rat caudate.; format: functional, subcellular, Brain
T3 sequence (P23977 whole entry): as the sequence (P23977 whole entry) above
Summary of the method: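 Rat caudate synaptosomes (10% sucrose homogenate, 1000g supernatant). [3H]DA at 5 nM final in Krebs-phosphate buffer pH 7.4 with ascorbic acid and 50 μM pargyline. Incubated 15 min at 25 °C. Nonspecific uptake defined with 1 μM GBR 12909. Filtered over GF/B filters and counted. IC50 reported.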

[5] = biological target: T1, Monoamine transporters; serotonin & dopamine (Rattus norvegicus); test: Ratio of reuptake inhibition of 5-HT with respect to DA; format: functional
[6] = biological target: T3, Sodium-dependent dopamine transporter; test: Binding affinity at the dopamine transporter using [125I]RTI-55 in rat caudate membranes.; format: cell membranes
Summary of the method: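 [125I]RTI-55 at 0.01 nM (SA 2200 Ci/mmol). […] Incubated in triplicate 18–24 h at 4 °C to equilibrium. Filtered over PEI-presoaked GF/B filters. Eight-point inhibition curves spanning 90% to 10% of control. IC50 reported.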

[7] = biological target: T2, Sodium-dependent serotonin transporter; test: Binding affinity was determined at the Serotonin transporter labeled with radioligand [125 I] RTI-55; summary of the method: as §1
[8] = biological target: T3, Sodium-dependent dopamine transporter; test: Binding affinity was determined at the dopamine transporter labeled with radioligand [125 I] RTI-55
Summary of the method: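 Incubated in triplicate 18–24 h at 4 °C to equilibrium. Filtered over PEI-presoaked GF/B filters. Eight-point inhibition curves spanning 90% to 10% of control. IC50 reported.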

[9] = biological target: T3, Sodium-dependent dopamine transporter; test: Binding affinity was determined at the dopamine transporter labeled with radioligand [125 I] RTI-55 in nonstandard conditions
Summary of the method: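 Run on rat caudate synaptosomes in Krebs-phosphate buffer with 1 mg/mL BSA. Drug preincubated 60 min at 25 °C, then 10 pM [125I]RTI-55 added for 20 min at 25 °C. Filtered over PEI-presoaked GF/B filters. Nonspecific binding defined with 1 μM GBR 12909. Mean ± SD of three independent experiments.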

[10] = biological target: T3, Sodium-dependent dopamine transporter; test: Reuptake inhibition was determined at the dopamine transporter labeled with radioligand [3H]dopamine in nonstandard conditions on brain membranes obtained from rat; format: functional, Membrane
Summary of the method: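 Synaptosomes preincubated with drug 60 min at 25 °C in Krebs-phosphate buffer with 1 mg/mL BSA. 5 nM [3H]DA then added for 20 min at 25 °C. Nonspecific uptake defined with 1 μM GBR 12909. Stopped by filtration. Mean ± SD of three independent experiments.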

[11] = Sigma receptor binding was determined by labeling with radioligand [3H](+)-pentazocine on frozen membranes obtained from frozen guinea pig brain

T1 sequence (P23977 whole entry, looked up): as the sequence (P23977 whole entry) above
T1 sequence (P31652 whole entry, looked up): as the sequence (P31652 whole entry) above

Structure (SMILES)	Ratio [1]	Ratio [2]	IC50 [3] [nM]	IC50 [4] [nM]	Ratio [5]	IC50 [6] [nM]	IC50 [7] [nM]	IC50 [8] [nM]	IC50 [9] [nM]	IC50 [10] [nM]	IC50 [11] [nM]
Fc1ccc(C(OCCN2CCN(Cc3cc4ccccc4s3)CC2)c2ccc(F)cc2)cc1	121	8.3	495	34	36	4.1	–	–	–	–	–
C(=C\c1cccnc1)/CN1CCN(CCOC(c2ccccc2)c2ccccc2)CC1	61	1.5	2760	64	57	44	–	–	–	–	–
Fc1ccc(C(OCCN2CCN(CCCc3ccco3)CC2)c2ccc(F)cc2)cc1	35	1.3	–	7.9	52	–	204	5.9	–	–	–
Fc1ccc(C(OCCN2CCN(Cc3ccc4ncccc4c3)CC2)c2ccc(F)cc2)cc1	9	1.2	551	–	–	62	–	–	–	–	–
c1ccc(C(OCCN2CCN(Cc3cccc4ccccc34)CC2)c2ccccc2)cc1	3	3.6	336	406	< 1	114	–	–	–	–	–
Fc1ccc(C(OCCN2CCN(CCCc3cccnc3)CC2)c2ccc(F)cc2)cc1	175	1.3	–	20	321	–	2800	16	–	–	–
Fc1ccc(C(OCCN2CCN(Cc3cc4ccccc4[nH]3)CC2)c2ccc(F)cc2)cc1	163	18.6	119	13	39	0.7	–	–	2.94	1.86	–
c1ccc(C(OCCN2CCN(Cc3nc4ccccc4[nH]3)CC2)c2ccccc2)cc1	41	0.8	1880	37	110	46	–	–	–	–	–
Fc1ccc(C(OCCN2CCN(Cc3nc4ccccc4[nH]3)CC2)c2ccc(F)cc2)cc1	17	1.3	256	20	40	15	–	–	–	–	–
Fc1ccc(C(OCCN2CCN(C/C=C/c3cccs3)CC2)c2ccc(F)cc2)cc1	40	5.9	–	13	29	–	88	2.2	–	–	–
C(=C\c1cccs1)/CN1CCN(CCOC(c2ccccc2)c2ccccc2)CC1	184	1.6	1170	10	200	6.4	–	–	–	–	–
Fc1ccc(C(OCCN2CCN(C/C=C/c3ccco3)CC2)c2ccc(F)cc2)cc1	62	4	–	7.2	61	–	109	–	–	–	–
c1ccc(C(OCCN2CCN(Cc3ccc4ccccc4n3)CC2)c2ccccc2)cc1	10	1	1990	192	21	199	–	–	–	–	–
Fc1ccc(C(OCCN2CCN(Cc3cnc4ccccc4c3)CC2)c2ccc(F)cc2)cc1	30	4.6	485	74	12	16	–	–	–	–	–
c1ccc(C(OCCN2CCN(Cc3cc4ccccc4o3)CC2)c2ccccc2)cc1	110	1.3	1890	22	136	17	–	–	43.6	31	–
c1ccc(C(OCCN2CCN(Cc3cnc4ccccc4c3)CC2)c2ccccc2)cc1	16	1.5	1160	111	27	72	–	–	–	–	–

Structure (SMILES)	Ratio [1]	Ratio [2]	IC50 [3] [nM]	IC50 [4] [nM]	Ratio [5]	IC50 [6] [nM]	IC50 [7] [nM]	IC50 [8] [nM]	IC50 [9] [nM]	IC50 [10] [nM]	IC50 [11] [nM]
Fc1ccc(C(OCCN2CCN(Cc3ccc4ccccc4n3)CC2)c2ccc(F)cc2)cc1	< 1	1.9	51	106	3	56	–	–	–	–	–
c1ccc(C(OCCN2CCN(CCCc3nc4ccccc4[nH]3)CC2)c2ccccc2)cc1	13	0.7	309	17	39	23	–	–	–	–	–
c1ccc(C(OCCN2CCN(CCCc3cccnc3)CC2)c2ccccc2)cc1	31	0.9	2420	70	53	78	–	–	–	–	–
c1ccc(C(OCCN2CCN(CCCc3ccco3)CC2)c2ccccc2)cc1	234	1.3	1520	8.5	300	6.5	–	–	–	–	–
C(=C\c1ccco1)/CN1CCN(CCOC(c2ccccc2)c2ccccc2)CC1	367	1.9	1840	9.6	281	5	–	–	–	–	–
Fc1ccc(C(OCCN2CCN(C/C=C/c3cccnc3)CC2)c2ccc(F)cc2)cc1	25	1.1	–	14.5	46	–	334	13.6	–	–	–
Fc1ccc(C(OCCN2CCN(Cc3ccc4ccccc4c3)CC2)c2ccc(F)cc2)cc1	39	3.8	312	30	20	8	–	–	–	–	–
c1ccc(CCCN2CCN(CCOC(c3ccccc3)c3ccccc3)CC2)cc1	–	–	–	–	–	–	–	–	–	–	17
c1ccc(C(OCCN2CCN(Cc3cc4ccccc4s3)CC2)c2ccccc2)cc1	131	1.1	2420	19	184	18	–	–	–	–	–
Fc1ccc(C(OCCN2CCN(Cc3cccc4ccccc34)CC2)c2ccc(F)cc2)cc1	8	10.1	243	312	< 1	31	–	–	–	–	–
c1ccc(C(OCCN2CCN(CCCc3cccs3)CC2)c2ccccc2)cc1	162	1.9	842	9.7	205	5.2	–	–	–	–	–
c1ccc(C(OCCN2CCN(Cc3cc4ccccc4[nH]3)CC2)c2ccccc2)cc1	619	8	668	8.8	241	1.1	–	–	2.19	2.62	–
Fc1ccc(C(OCCN2CCN(CCCc3cccs3)CC2)c2ccc(F)cc2)cc1	32	1.8	–	6.1	55	–	105	3.3	–	–	–
Fc1ccc(C(OCCN2CCN(CCCc3nc4ccccc4[nH]3)CC2)c2ccc(F)cc2)cc1	11	3.2	28	8.1	9	2.5	–	–	–	–	–
c1ccc(C(OCCN2CCN(Cc3ccc4ncccc4c3)CC2)c2ccccc2)cc1	4	0.7	845	140	12	190	–	–	–	–	–
Fc1ccc(C(OCCN2CCN(Cc3cc4ccccc4o3)CC2)c2ccc(F)cc2)cc1	45	2.9	286	18.6	41	6.4	–	–	17.8	12.3	–
